Assay results from ChEMBL document CHEMBL4613273, “Discovery of Aryl Formyl Piperidine Derivatives as Potent, Reversible, and Selective Monoacylglycerol Lipase Inhibitors” (J Med Chem, 2020).
Activity calls are given as the source filed them. No cut-off for these calls is given here.

How the values were obtained:
[1] = biological target: T1, Monoglyceride lipase (Homo sapiens) (UniProt Q99685); experiment: Reversible inhibition of human recombinant MAGL pre-incubated for up to 60 mins before MAGL substrate addition and further incubated for 10 mins
T1 sequence (whole entry): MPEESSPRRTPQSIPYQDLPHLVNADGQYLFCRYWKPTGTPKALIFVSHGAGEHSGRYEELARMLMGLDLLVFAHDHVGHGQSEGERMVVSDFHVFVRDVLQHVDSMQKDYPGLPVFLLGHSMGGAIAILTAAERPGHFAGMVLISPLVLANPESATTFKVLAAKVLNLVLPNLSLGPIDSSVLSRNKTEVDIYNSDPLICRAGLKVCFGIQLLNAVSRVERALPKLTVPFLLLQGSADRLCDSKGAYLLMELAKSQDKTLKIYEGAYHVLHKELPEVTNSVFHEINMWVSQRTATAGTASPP
Summary of the method: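 The inhibitor was preincubated with MAGL for 0, 30 or 60 min before substrate was added to start the reaction. IC50 (nM) was determined at each preincubation time, from 3 independent experiments.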

[2] = biological target: T1, Monoglyceride lipase (Homo sapiens); experiment: Reversible inhibition of human recombinant MAGL at 1 uM pre-incubated for 5 mins before MAGL substrate 4-NPA addition followed by 10 fold dilution and measured after 10 mins
Summary of the method: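 Human MAGL was preincubated with 1 μM inhibitor and then diluted 10-fold to a final 0.1 μM. Percent inhibition after dilution was compared with direct 1 μM and 0.1 μM samples to judge reversibility.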

[3] = Growth inhibition of mouse L929 cells at 20 uM incubated for 24 to 72 hrs relative to control; assay type: cell-based; conditions: read-out: GI
Summary of the method: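 Mouse fibroblast L929 cells were exposed to the compound, including 20 μM, for 24, 48 and 72 h. Growth inhibition was read against control, from 3 independent experiments.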

[4] = AUC (0 to infinity) in Sprague-Dawley rat plasma at 10 mg/kg, iv measured over 1 to 300 mins post dose by LC-MS/MS analysis; assay type: ADME, organism-based; design: dose 10 mg/kg, time infinity, route intravenous; conditions: in vivo
[5] = Half life in Sprague-Dawley rat plasma at 10 mg/kg, iv measured over 1 to 300 mins post dose by LC-MS/MS analysis; assay type: ADME, organism-based
[6] = Cmax in Sprague-Dawley rat plasma at 10 mg/kg, iv measured over 1 to 300 mins post dose by LC-MS/MS analysis; assay type: ADME, organism-based; design: dose 10 mg/kg, route intravenous
[7] = Tmax in Sprague-Dawley rat plasma at 10 mg/kg, ig measured over 1 to 300 mins post dose by LC-MS/MS analysis; assay type: ADME, organism-based; conditions: po
[8] = Cmax in Sprague-Dawley rat plasma at 10 mg/kg, ig measured over 1 to 300 mins post dose by LC-MS/MS analysis; assay type: ADME, organism-based; design: dose 10 mg/kg, route […]; conditions: po
[9] = Bioavailability (0 to t) in Sprague-Dawley rat plasma at 10 mg/kg, ig measured over 1 to 300 mins post dose by LC-MS/MS analysis; assay type: ADME, organism-based; conditions: po
[10] = Protein binding in rat plasma at 20 to 500 ng/mL by ultracentrifugation assay; assay type: ADME, cell-free; conditions: read-out: PPB (converted)
Summary of the method: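 Binding to rat plasma proteins was measured by ultracentrifugation across 20–500 ng/mL of compound.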

Mus musculus [11] = experiment: Antidepressant activity in ICR mouse model of reserpine-induced depression assessed as reduction in awakening at 4 to 16 mg/kg, sc for 6 days followed by reserpine injection 2 hrs after last compound dose and measured after 2 hrs; assay type: functional, organism-based
Summary of the method: (§1)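 In mice, depression was induced with reserpine 4 mg/kg, and the compound was given s.c. at 4, 8 or 16 mg/kg. Controls received phosphate buffer alone. Awakening, finger contact, fear, head touch, autonomous movement, straight and eyelid closure were scored. Data are mean ± SD of 3 independent experiments.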

Mus musculus [12] = experiment: Antidepressant activity in ICR mouse model of reserpine-induced depression assessed as reduction in finger contact at 4 to 16 mg/kg, sc for 6 days followed by reserpine injection 2 hrs after last compound dose and measured after 2 hrs; assay type: functional, organism-based; summary of the method: as §1
Mus musculus [13] = experiment: Antidepressant activity in ICR mouse model of reserpine-induced depression assessed as reduction in head touch at 4 to 16 mg/kg, sc for 6 days followed by reserpine injection 2 hrs after last compound dose and measured after 2 hrs; assay type: functional, organism-based; summary of the method: as §1
Mus musculus [14] = experiment: Antidepressant activity in ICR mouse model of reserpine-induced depression assessed as reduction in autonomous movement at 4 to 16 mg/kg, sc for 6 days followed by reserpine injection 2 hrs after last compound dose and measured after 2 hrs; assay type: functional, organism-based; summary of the method: as §1
Mus musculus [15] = experiment: Antidepressant activity in ICR mouse model of reserpine-induced depression assessed as reduction in straight scores at 4 to 16 mg/kg, sc for 6 days followed by reserpine injection 2 hrs after last compound dose and measured after 2 hrs; assay type: functional, organism-based; summary of the method: as §1
Mus musculus [16] = experiment: Antidepressant activity in ICR mouse model of reserpine-induced depression assessed as reduction in eyelid closure at 4 to 16 mg/kg, sc for 6 days followed by reserpine injection 2 hrs after last compound dose and measured after 2 hrs; assay type: functional, organism-based; summary of the method: as §1
Mus musculus [17] = experiment: Antidepressant activity in ICR mouse model of reserpine-induced depression assessed as immobility time at 5 mg/kg, ig by forced swim test (reference value: 136.84 +/- 46.69 secs); assay type: functional
[18] = Tmax in Sprague-Dawley rat brain at 10 mg/kg, ig measured over 5 to 720 mins post dose by LC-MS/MS analysis
[19] = AUC (0 to t) in Sprague-Dawley rat brain at 10 mg/kg, ig measured over 5 to 720 mins post dose by LC-MS/MS analysis; conditions: in vivo
[20] = AUC (0 to infinity) in Sprague-Dawley rat brain at 10 mg/kg, ig measured over 5 to 720 mins post dose by LC-MS/MS analysis; conditions: in vivo
[21] = Bioavailability (0 to t) in Sprague-Dawley rat plasma at 10 mg/kg, ig measured over 1 to 300 mins post dose by LC-MS/MS analysis

With `O=C(Nc1cccc(Cl)c1)C1CCN(C(=O)c2ccc3ccccc3c2)CC1` the inhibition [1] was “Active”, the inhibition [2] was “Active” and the inhibition at 20 µM [3] was 8.6%. The AUC [4] was 82362.19 µg·min/L, the half-life [5] was 65.8 min and the Cmax [6] was 5480 ng/mL. For the same molecule, the Tmax [7] was 34 min, the Cmax [8] was 83.1 ng/mL and the bioavailability [9] was 12.2%. For the same molecule, the fraction unbound [10] was 0.229, the Activity (Mus musculus [11]) was “Active” and the Activity (Mus musculus [12]) was “Active”. For the same molecule, the Activity (Mus musculus [13]) was “Active”, the Activity (Mus musculus [14]) was “Active” and the Activity (Mus musculus [15]) was “Active”. The Activity (Mus musculus [16]) was “Active”, the Time (Mus musculus [17]) was 89.38 s and the Tmax [18] was 40 min. It also gave an AUCt [19] of 3582.71 µg·min/L, an AUC [20] of 3720.04 µg·min/L and a bioavailability [21] of 12.2%.
